Data taken from ChEMBL document CHEMBL1122070, “Potential antitrypanosomal agents. 1,N2-Disubstituted 2-amino-5-hydroxy-4-methylnaphtho[1,2-d]thiazolium salts and related compounds” (1982).
The source made the active and inactive calls. The calls are words filed in the database; no cut-off is given here.

test system: Trypanosoma brucei; assay: Minimum concentration producing complete lysis of all trypanosomes within 30 min at 37 degrees C in vitro; format: functional
Outline: (§1)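 T. brucei EATRO 110 bloodstream forms from infected rat or mouse blood, 1.5-2 × 10^7/mL in 1:1 phosphate-buffered saline-glucose and MEM, held on ice and used within 8 h. At 37 °C, turbidity was followed at 750 nm. Compound was added at 5–1000 μM final, with Me2SO ≤1% v/v. Phase microscopy scored lysis at 5, 10 and 30 min. MLC is the lowest concentration lysing all within 30 min. Near-MLC concentrations were repeated on 2–3 harvests.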

Compared with `Cc1c(O)c2ccccc2c2nc(Nc3ccccc3)sc12.Cl`, `COc1ccc(Nc2nc3c(s2)c(C)c(O)c2ccccc23)cc1.Cl` is 2-fold lower in Min lytic concentration: 20 µM for the first, 10 µM for the second.

`Nc1nc(N)nc(Nc2ccc([As]3SCC(CO)S3)cc2)n1` (configuration not stated) [MELARSOPROL] and `Cc1c(O)c2ccccc2c2nc(N)sc12.Cl` are the same in Min lytic concentration: 100 µM for the first, 100 µM for the second.

Compared with `Cc1c(O)c2ccccc2c2c1sc1[n+]2CCN1.[Cl-]`, `CNc1sc2c(C)c(O)c3ccccc3c2[n+]1C.[Cl-]` is 3.3-fold higher in Min lytic concentration: 30 µM for the first, 100 µM for the second.

`CCCCCCCCNc1sc2c(C)c(O)c3ccccc3c2[n+]1C.[Cl-]` and `CCCCNc1sc2c(C)c(O)c3ccccc3c2[n+]1C.[Cl-]` are the same in Min lytic concentration: 10 µM for the first, 10 µM for the second.

Going from `C=CCNc1nc2c(s1)c(C)c(O)c1ccccc12.Cl` to `CNc1nc2c(s1)c(C)c(O)c1ccccc12.Cl`, the Min lytic concentration rises from 20 µM to 30 µM (1.5-fold).

Compared with `Cc1c(O)c2ccccc2c2c1sc(NCCO)[n+]2C.[Cl-]`, `COCCNc1sc2c(C)c(O)c3ccccc3c2[n+]1C.[Cl-]` is 2-fold lower in Min lytic concentration: 100 µM for the first, 50 µM for the second.

Compared with `C=CCNc1sc2c(C)c(O)c3ccccc3c2[n+]1CC=C.[Cl-]`, `CCNc1sc2c(C)c(O)c3ccccc3c2[n+]1CC.[Cl-]` is 2.5-fold higher in Min lytic concentration: 20 µM for the first, 50 µM for the second.

Going from `Cc1c(O)c2ccccc2c2c1sc(NC1CCCCC1)[n+]2CCO.[Cl-]` to `CCCNc1sc2c(C)c(O)c3ccccc3c2[n+]1CCC.[Cl-]`, the Min lytic concentration rises from 20 µM to 30 µM (1.5-fold).

Going from `Cc1c(O)c2ccccc2c2c1sc(NCCCN(CCO)CCO)[n+]2C.[Cl-]` to `CCCCNc1sc2c(C)c(O)c3ccccc3c2[n+]1CCCC.[Cl-]`, the Min lytic concentration falls from 100 µM to 10 µM (10-fold).

`Cc1c(O)c2ccccc2c2c1sc(Nc1ccccc1)[n+]2C.[Cl-]` and `Cc1c(O)c2ccccc2c2c1sc(NCCc1ccccc1)[n+]2C.[Cl-]` are the same in Min lytic concentration: 10 µM for the first, 10 µM for the second.

Compared with `Cc1c(O)c2ccccc2c2c1sc(NCCCN1CCN(C)CC1)[n+]2C.Cl.[Cl-]`, `Cc1c(O)c2ccccc2c2c1sc(NCC(C)C)[n+]2CC(C)C.[Cl-]` is 10-fold lower in Min lytic concentration: 100 µM for the first, 10 µM for the second.

In the case of `CCCCCCNc1sc2c(C)c(O)c3ccccc3c2[n+]1CCCCCC.[Cl-]`, the Min lytic concentration is reported as over 10 µM.
`Cl.Nc1nc2c(cc(O)c3ccccc32)s1` was tested, and the Min lytic concentration was over 500 µM.
Work on `Cc1c(O)c2ccccc2c2c1sc(Nc1ccccc1)[n+]2CCO.[Cl-]` yielded a Min lytic concentration of over 5 µM.
Work on `Cc1c(O)c2ccccc2c2c1sc1[n+]2CCCN1.[Cl-]` yielded a Min lytic concentration of over 100 µM.

test system: Trypanosoma brucei; assay: Minimum concentration producing complete lysis of all trypanosomes within 30 min at 37 degrees C in vitro; IA is Inactive at 5 uM; format: functional, organism-based; outline: as §1

With `CC(=O)c1cccc(Nc2sc3c(C)c(O)c4ccccc4c3[n+]2C)c1` the Min lytic concentration was “inactive”.

test system: Mus musculus; assay: Maximum tolerated (nonfatal) intraperitoneal dose tested in mice infected with Trypanosoma brucei.; format: functional
Outline: (§2)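 Female Swiss-Webster mice (20-25 g) infected ip with 5×10^4 T. brucei EATRO 110 in freshly drawn infected mouse blood diluted with minimum essential medium. Groups of five mice received compound ip 4-6 h post-infection, as a milled suspension in saline with 0.25% methylcellulose or as a saline solution. A dose was scored toxic if mean survival was <90% of untreated controls or deaths occurred within 72 h; the compound was then retested at a lower dose.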

Compared with `CNc1nc2c(s1)c(C)c(O)c1ccccc12.Cl`, `Cc1c(O)c2ccccc2c2nc(N)sc12.Cl` is 2-fold lower in Max dose: 100 mg/kg for the first, 50 mg/kg for the second.

With `COc1ccc(Nc2nc3c(s2)c(C)c(O)c2ccccc23)cc1.Cl` the Max dose was 400 mg/kg.

test system: Mus musculus; assay: Maximum tolerated (nonfatal) intraperitoneal dose tested in mice infected with Trypanosoma brucei.

`Cc1c(O)c2ccccc2c2nc(Nc3ccccc3)sc12.Cl` and `Cc1c(O)c2ccccc2c2c1sc(Nc1ccccc1)[n+]2C.[Cl-]` are the same in Max dose: 200 mg/kg for the first, 200 mg/kg for the second.

Compared with `CCCCCCNc1sc2c(C)c(O)c3ccccc3c2[n+]1CCCCCC.[Cl-]`, `CCCCNc1sc2c(C)c(O)c3ccccc3c2[n+]1CCCC.[Cl-]` is 2-fold higher in Max dose: 200 mg/kg for the first, 400 mg/kg for the second.

`Cc1c(O)c2ccccc2c2c1sc1[n+]2CCN1.[Cl-]` and `Cc1c(O)c2ccccc2c2c1sc1[n+]2CCCN1.[Cl-]` are the same in Max dose: 200 mg/kg for the first, 200 mg/kg for the second.

`CCCCCCCCNc1sc2c(C)c(O)c3ccccc3c2[n+]1C.[Cl-]` and `CCCCNc1sc2c(C)c(O)c3ccccc3c2[n+]1C.[Cl-]` are the same in Max dose: 200 mg/kg for the first, 200 mg/kg for the second.

Going from `C=CCNc1nc2c(s1)c(C)c(O)c1ccccc12.Cl` to `C=CCNc1sc2c(C)c(O)c3ccccc3c2[n+]1CC=C.[Cl-]`, the Max dose rises from 200 mg/kg to 400 mg/kg (2-fold).

First: Cc1c(O)c2ccccc2c2c1sc(NCCO)[n+]2C.[Cl-]
Second: COCCNc1sc2c(C)c(O)c3ccccc3c2[n+]1C.[Cl-]
The Max dose of the first is 2-fold higher: 100 mg/kg for the first, 50 mg/kg for the second.

`Cc1c(O)c2ccccc2c2c1sc(Nc1ccccc1)[n+]2CCO.[Cl-]` and `Cc1c(O)c2ccccc2c2c1sc(NCCc1ccccc1)[n+]2C.[Cl-]` are the same in Max dose: 400 mg/kg for the first, 400 mg/kg for the second.

Going from `Cc1c(O)c2ccccc2c2c1sc(NC1CCCCC1)[n+]2CCO.[Cl-]` to `CCNc1sc2c(C)c(O)c3ccccc3c2[n+]1CC.[Cl-]`, the Max dose falls from 400 mg/kg to 200 mg/kg (2-fold).

First: CCCNc1sc2c(C)c(O)c3ccccc3c2[n+]1CCC.[Cl-]
Second: CNc1sc2c(C)c(O)c3ccccc3c2[n+]1C.[Cl-]
The Max dose of the first is 8-fold higher: 400 mg/kg for the first, 50 mg/kg for the second.

First: Cc1c(O)c2ccccc2c2c1sc(NCCCN(CCO)CCO)[n+]2C.[Cl-]
Second: Cc1c(O)c2ccccc2c2c1sc(NCCCN1CCN(C)CC1)[n+]2C.Cl.[Cl-]
The Max dose of the first is 2-fold lower: 50 mg/kg for the first, 100 mg/kg for the second.

`CC(=O)c1cccc(Nc2sc3c(C)c(O)c4ccccc4c3[n+]2C)c1` and `Cc1c(O)c2ccccc2c2c1sc(NCC(C)C)[n+]2CC(C)C.[Cl-]` are the same in Max dose: 200 mg/kg for the first, 200 mg/kg for the second.

test system: Mus musculus; assay: Maximum tolerated (nonfatal) intraperitoneal dose tested in mice infected with Trypanosoma brucei; format: functional; outline: as §2

`Cl.Nc1nc2c(cc(O)c3ccccc32)s1` was tested, and the Max dose was 100 mg/kg.

test system: Trypanosoma brucei; assay: Minimum concentration producing complete lysis of all trypanosomes within 30 min at 37 degrees C in vitro in the presence of bovine serum albumin.; format: functional, organism-based
Outline: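 Trypanolysis of T. brucei EATRO 110 bloodstream forms (1.5-2 × 10^7/mL, 1:1 phosphate-buffered saline-glucose/MEM) with 0.3% bovine serum albumin added to the suspending medium, 37 °C. Compound was added at 5–1000 μM final with Me2SO ≤1% v/v. Turbidity was read at 750 nm and lysis checked microscopically at 5, 10 and 30 min. MLC is the lowest concentration giving complete lysis within 30 min.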

Compared with `Cc1c(O)c2ccccc2c2c1sc(NCCCN(CCO)CCO)[n+]2C.[Cl-]`, `CCCCNc1sc2c(C)c(O)c3ccccc3c2[n+]1CCCC.[Cl-]` is 2-fold lower in Concentration: 200 µM for the first, 100 µM for the second.

Compared with `CCNc1sc2c(C)c(O)c3ccccc3c2[n+]1CC.[Cl-]`, `Cc1c(O)c2ccccc2c2c1sc(NCCCN1CCN(C)CC1)[n+]2C.Cl.[Cl-]` is 2-fold lower in Concentration: 200 µM for the first, 100 µM for the second.
